In ChEMBL document CHEMBL4219069, “In silico studies, synthesis and pharmacological evaluation to explore multi-targeted approach for imidazole analogues as potential cholinesterase inhibitors with neuroprotective role for Alzheimer's disease” (Bioorg Med Chem, 2018):
Activity calls are given as the source filed them. The calls are words filed in the database; no cut-off is given here.

Tests used:
Mus musculus [1] = test: Reversal of scopolamine-induced memory deficit in Swiss albino mouse assessed as increase in step down latency time at 200 mg/kg, po administered for 8 days followed by scopolamine challenge by step down inhibitory avoidance test; format: functional, organism-based
Procedure, shortened: (§1)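 Swiss albino mice (20–25 g, both sexes), dosed p.o. once daily for eight days; scopolamine HBr 0.4 mg/kg i.p. given 1 h after the last dose. Transfer latency on elevated plus maze (open to closed arm, all four legs) recorded 45 min after scopolamine, after five 5-min pre-trials. Step-down latency on Cook's pole apparatus measured 24 h after training. Dunnett post-test.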

Mus musculus [2] = test: Reversal of scopolamine-induced memory impairment in Swiss albino mouse assessed as decrease in transfer latency time at 200 mg/kg, po administered for 8 days followed by scopolamine challenge after 60 mins of last dose measured after 45 mins by elevated plus maze test; format: functional, organism-based; procedure, shortened: as §1
[3] = target: Cholinesterase (Equus caballus) (UniProt P81908); test: Inhibition of equine serum BChE at 10 uM using S-butyrylthiocholine chloride as substrate preincubated for 15 mins followed by substrate addition and measured for 45 mins by Ellmans microplate assay
Procedure, shortened: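 BuChE Ellman microplate assay at single 10 µM concentration: 0.1 M sodium phosphate buffer pH 8, sample in DMSO (1% final DMSO), 15 min room-temperature preincubation, then DTNB and S-butyrylthiocholine chloride; absorbance at 412 nm for 45 min, corrected by enzyme-free blanks. Quadruplicate, repeated at least twice; percent inhibition ± SD.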

Brain = test: Antioxidant activity in brain homogenate (unknown origin) assessed as decrease in TBARS formation by UV-visible spectrophotometric method; format: functional, tissue-based
Procedure, shortened: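 Brain tissue homogenate mixed with test sample at five concentrations, SDS, 20% acetic acid and […], then heated at 95°C for 60 min. After cooling, the chromogen was extracted into butanol:pyridine (15:1) and centrifuged. Absorbance of the organic layer was read at 532 nm against a blank, in duplicate. % inhibition of TBARS = (Abs control − Abs sample)×100/Abs control.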

Acetylcholinesterase [4] = target: Acetylcholinesterase (Homo sapiens, UniProt P22303); test: Inhibition of AChE (unknown origin)
[5] = Toxicity in Swiss albino mouse assessed as mortality at 900 mg/kg, po administered for 14 consecutive days; format: organism-based; conditions: in vivo
Procedure, shortened: (§2)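 Acute oral toxicity per OECD-423 in Swiss albino mice (20–25 g), 3 male + 3 female per group, acclimatized 15 days; suspension in water with 1% w/v sodium carboxymethylcellulose, given p.o. at 900 then 800 mg/kg. Clinical signs, behaviour (awareness, mood, CNS excitation/depression, autonomic reflexes) and mortality observed at 15 min–72 h and up to 14 days.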

Mus musculus [6] = test: Toxicity in Swiss albino mouse assessed as effect on behavior at 800 mg/kg, po administered for 14 consecutive days; format: organism-based; conditions: in vivo; procedure, shortened: as §2
Mus musculus [7] = test: Toxicity in Swiss albino mouse assessed as effect on mood at 800 mg/kg, po administered for 14 consecutive days; format: organism-based; conditions: in vivo; procedure, shortened: as §2
Mus musculus [8] = test: Reversal of scopolamine-induced memory deficit in Swiss albino mouse assessed as increase in step down latency time at 50 to 100 mg/kg, po administered for 8 days followed by scopolamine challenge by step down inhibitory avoidance test; format: functional, organism-based
Procedure, shortened: (§3)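 Done after the EPM session in the same mouse groups: oral test dosing for 8 days, then scopolamine 0.4 mg/kg i.p. Training used Cook's pole apparatus, a wooden platform on a bronze-bar grid, with each mouse placed on the platform and allowed to step down. 24 h later the mouse was lowered onto the platform and step-down latency was timed. Dunnett post-test was applied.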

Mus musculus [9] = test: Toxicity in Swiss albino mouse assessed as effect on awareness at 800 mg/kg, po administered for 14 consecutive days; format: organism-based; conditions: in vivo; procedure, shortened: as §2
Mus musculus [10] = test: Toxicity in Swiss albino mouse assessed as effect on autonomic reflexes at 800 mg/kg, po administered for 14 consecutive days; format: organism-based; conditions: in vivo; procedure, shortened: as §2
Mus musculus [11] = test: Toxicity in Swiss albino mouse assessed as CNS depression at 800 mg/kg, po administered for 14 consecutive days; format: organism-based; conditions: in vivo; procedure, shortened: as §2
Mus musculus [12] = test: Toxicity in Swiss albino mouse assessed as CNS excitation at 800 mg/kg, po administered for 14 consecutive days; format: organism-based; conditions: in vivo; procedure, shortened: as §2
Cholinesterase = Cholinesterase (Equus caballus, UniProt P81908); test: Inhibition of equine serum BuChE using S-butyrylthiocholine chloride as substrate preincubated for 15 mins followed by substrate addition and measured for 45 mins by Ellmans microplate assay
Mus musculus [13] = test: Reversal of scopolamine-induced memory impairment in Swiss albino mouse assessed as decrease in transfer latency time at 50 to 100 mg/kg, po administered for 8 days followed by scopolamine challenge after 60 mins of last dose measured after 45 mins by elevated plus maze test; format: functional, organism-based
Procedure, shortened: (§4)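 Swiss albino mice (20–25 g, both sexes) were acclimatized 15 days and had five 5-min baseline trials on the elevated plus maze. Oral vehicle, test or piracetam (200 mg/kg) was given for 8 days. Scopolamine 0.4 mg/kg i.p. followed 1 h after the last dose. Training started 45 min later: each mouse was placed at the open-arm end facing away, and transfer latency was timed until all four legs entered a closed arm.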

Acetylcholinesterase [14] = target: Acetylcholinesterase (Electrophorus electricus, UniProt O42275); test: Inhibition of electric eel AChE using acetylthiocholine iodide as substrate preincubated for 15 mins followed by substrate addition and measured for 45 mins by Ellmans microplate assay
Mus musculus [15] = test: Toxicity in Swiss albino mouse assessed as mortality at 800 mg/kg, po administered for 14 consecutive days; format: organism-based; conditions: in vivo; procedure, shortened: as §2
Mus musculus [16] = test: Reversal of scopolamine-induced memory deficit in Swiss albino mouse assessed as increase in step down latency time at 50 mg/kg, po administered for 8 days followed by scopolamine challenge by step down inhibitory avoidance test; format: functional, organism-based; procedure, shortened: as §3
Mus musculus [17] = test: Reversal of scopolamine-induced memory impairment in Swiss albino mouse assessed as decrease in transfer latency time at 50 mg/kg, po administered for 8 days followed by scopolamine challenge after 60 mins of last dose measured after 45 mins by elevated plus maze test; format: functional, organism-based; procedure, shortened: as §4

Cholinesterase (Equus caballus), sequence (P81908 whole entry): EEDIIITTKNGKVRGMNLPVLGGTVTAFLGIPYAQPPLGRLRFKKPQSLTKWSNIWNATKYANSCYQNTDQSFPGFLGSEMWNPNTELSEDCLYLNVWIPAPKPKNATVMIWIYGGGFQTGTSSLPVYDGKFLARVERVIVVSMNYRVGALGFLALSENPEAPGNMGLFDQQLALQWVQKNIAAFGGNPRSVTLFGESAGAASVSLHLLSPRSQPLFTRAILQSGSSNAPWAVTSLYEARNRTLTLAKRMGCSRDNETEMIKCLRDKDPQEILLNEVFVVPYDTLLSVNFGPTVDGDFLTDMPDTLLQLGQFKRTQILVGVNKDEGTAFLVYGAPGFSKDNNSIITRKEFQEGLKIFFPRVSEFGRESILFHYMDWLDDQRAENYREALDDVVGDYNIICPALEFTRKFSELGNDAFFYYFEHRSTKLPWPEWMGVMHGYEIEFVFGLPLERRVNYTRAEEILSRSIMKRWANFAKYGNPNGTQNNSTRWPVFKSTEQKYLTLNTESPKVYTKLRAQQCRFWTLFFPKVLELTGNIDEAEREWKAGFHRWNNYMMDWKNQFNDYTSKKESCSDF
Cholinesterase, sequence (P81908 whole entry): as above
Acetylcholinesterase (Electrophorus electricus, UniProt O42275), sequence (O42275 whole entry): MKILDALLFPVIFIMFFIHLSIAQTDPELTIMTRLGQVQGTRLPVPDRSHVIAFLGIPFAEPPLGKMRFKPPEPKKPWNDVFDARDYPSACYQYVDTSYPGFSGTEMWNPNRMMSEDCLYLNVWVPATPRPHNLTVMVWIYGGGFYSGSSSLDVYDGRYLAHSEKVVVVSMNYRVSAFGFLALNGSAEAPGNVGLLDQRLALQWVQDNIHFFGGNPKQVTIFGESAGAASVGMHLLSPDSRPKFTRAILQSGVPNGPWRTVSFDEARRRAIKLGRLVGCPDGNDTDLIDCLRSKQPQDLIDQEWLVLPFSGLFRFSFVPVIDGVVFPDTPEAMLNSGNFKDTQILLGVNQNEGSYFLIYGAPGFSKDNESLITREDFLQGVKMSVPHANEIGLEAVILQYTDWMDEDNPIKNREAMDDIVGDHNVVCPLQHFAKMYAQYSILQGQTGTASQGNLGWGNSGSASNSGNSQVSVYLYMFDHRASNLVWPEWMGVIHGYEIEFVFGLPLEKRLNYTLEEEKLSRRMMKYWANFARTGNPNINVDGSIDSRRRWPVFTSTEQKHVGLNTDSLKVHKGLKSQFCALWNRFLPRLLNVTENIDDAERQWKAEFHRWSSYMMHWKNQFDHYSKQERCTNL
Acetylcholinesterase (Homo sapiens, UniProt P22303), sequence (P22303 whole entry): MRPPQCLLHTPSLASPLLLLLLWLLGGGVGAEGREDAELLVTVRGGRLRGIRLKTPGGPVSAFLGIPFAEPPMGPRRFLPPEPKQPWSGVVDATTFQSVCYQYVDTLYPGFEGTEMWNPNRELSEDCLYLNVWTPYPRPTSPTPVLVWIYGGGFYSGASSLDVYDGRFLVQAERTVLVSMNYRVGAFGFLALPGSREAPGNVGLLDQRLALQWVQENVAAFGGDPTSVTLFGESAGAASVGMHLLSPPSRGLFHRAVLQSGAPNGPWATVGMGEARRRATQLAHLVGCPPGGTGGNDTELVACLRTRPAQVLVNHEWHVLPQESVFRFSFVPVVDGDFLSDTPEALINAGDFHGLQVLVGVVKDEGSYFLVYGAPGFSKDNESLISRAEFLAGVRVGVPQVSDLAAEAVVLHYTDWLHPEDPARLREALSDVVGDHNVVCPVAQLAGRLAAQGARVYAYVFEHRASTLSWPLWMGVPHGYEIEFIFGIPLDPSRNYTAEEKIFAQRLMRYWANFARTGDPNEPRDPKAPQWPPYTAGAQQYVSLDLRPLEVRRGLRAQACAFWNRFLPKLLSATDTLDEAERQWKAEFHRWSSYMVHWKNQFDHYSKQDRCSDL

| Structure (SMILES) | inhibition [3] | IC50 (Brain) | other results |
| --- | --- | --- | --- |
| NC(=O)CN1CCCC1=O | – | – | Activity (Mus musculus [1]): Active; Activity (Mus musculus [2]): Active |
| Oc1ccc(-c2nc(-c3ccccc3)c(-c3ccccc3)[nH]2)cc1O | 79.5% | 59.4 µM | – |
| c1ccc(-c2nc[nH]c2-c2ccccc2)cc1 | 13% | 93.2 µM | – |
| CCCCOc1ccc(C(=O)CCN2CCCCC2)cc1 [DYCLONINE] | – | – | IC50 (Acetylcholinesterase [4]): 181 nM |
| COc1ccc(-c2nc(-c3ccccc3)c(-c3ccccc3)[nH]2)cc1OC | inactive | 94 µM | – |
| COc1cc(-c2nc(-c3ccccc3)c(-c3ccccc3)[nH]2)cc(OC)c1O | inactive | 264 µM | – |
| COc1cccc(-c2nc(-c3ccccc3)c(-c3ccccc3)[nH]2)c1 | 19.2% | 86.5 µM | – |
| COc1cc(-c2nc(-c3ccccc3)c(-c3ccccc3)[nH]2)cc(OC)c1OC | 81.3% | 61.3 µM | mortality at 14 days [5]: 50%; Activity (Mus musculus [6]): Non-Toxic; Activity (Mus musculus [7]): Non-Toxic; Activity (Mus musculus [8]): Active; Activity (Mus musculus [9]): Non-Toxic; Activity (Mus musculus [10]): Non-Toxic; Activity (Mus musculus [11]): Non-Toxic; Activity (Mus musculus [12]): Non-Toxic; IC50 (Cholinesterase; read-out: IC50): 4.99 µM; Activity (Mus musculus [13]): Active; IC50 (Acetylcholinesterase [14]): Not Active; Activity (Mus musculus [15]): Non-Toxic |
| c1ccc(-c2nc(-c3ccccc3)c(-c3ccccc3)[nH]2)cc1 | inactive | 106 µM | – |
| CCc1nn(CCCN2CCN(c3cccc(Cl)c3)CC2)c(=O)n1CCOc1ccccc1 [NEFAZODONE] | – | – | IC50 (Acetylcholinesterase [4]): 1040 nM |
| O=C1O[C@H]([C@@H](O)CO)C(O)=C1O [ASCORBIC ACID] | – | 38.8 µM | – |
| Oc1ccc(-c2nc(-c3ccccc3)c(-c3ccccc3)[nH]2)cc1 | inactive | 62.4 µM | – |
| Oc1ccccc1-c1nc(-c2ccccc2)c(-c2ccccc2)[nH]1 | 13.7% | 101 µM | – |
| Oc1cccc(-c2nc(-c3ccccc3)c(-c3ccccc3)[nH]2)c1 | inactive | 61.8 µM | Activity (Mus musculus [16]): Active; Activity (Mus musculus [17]): Active; IC50 (Cholinesterase): Not Active; IC50 (Acetylcholinesterase [14]; read-out: IC50): 5.33 µM |
